Measurements collected from several papers.
Lines come from different studies, so protocols differ.
Read-out: cell growth or viability

CC(=O)OC[C@H]1O[C@@H](n2cnc(N)nc2=O)[C@H](OC(C)=O)[C@@H]1OC(C)=O — viability (HBL1; ATP luminescence; 0.5 µM; 5 days): 111%
C=C(NC(=O)C(=C)NC(=O)c1csc(C2=N[C@@H]3c4csc(n4)[C@H]4NC(=O)c5csc(n5)[C@H]([C@](C)(O)[C@@H](C)O)NC(=O)[C@H]5CSC(=N5)/C(=C/C)NC(=O)[C@H]([C@@H](C)O)NC(=O)c5csc(n5)[C@]3(CC2)NC(=O)[C@H](C)NC(=O)C(=C)NC(=O)[C@H](C)NC(=O)[C@H]([C@@H](C)CC)N[C@@H]2C=Cc3c([C@H](C)O)cc(nc3[C@H]2O)C(=O)O[C@@H]4C)n1)C(N)=O — EC50 (C4-2): 7300 nM
OCc1ccc(-c2nn(Cc3cncnc3)c3ccccc23)o1 — inhibition (RBE; ATP luminescence; 46 µM; 72 h): 71%
COc1ccc2/c(=N/c3ccccc3NC(=O)CN)cc(-c3ccc4c(c3)OCCO4)oc2c1 — inhibition (MDA-MB-468; CCK-8; 1 µM): 15.2%
CN(C)CCNC(=O)c1ccc(-c2nc3ccc4[nH]ncc4c3c3c2CCCC3)s1 — GI50 (MV4-11; resazurin; 72 h): 157 nM
CC(c1ccccc1)n1nc(-c2ccc(CO)o2)c2ccccc21 (stereo not drawn) — inhibition (RBE; ATP luminescence; 46 µM; 72 h): 76%
Cc1n[nH]c2ccc3nc(-c4ccc(C(=O)NCCN(C)C)cc4F)c4c(c3c12)CCCCC4 — GI50 (MV4-11; resazurin; 72 h): 88 nM
OCCc1ccc(-c2nn(Cc3ccccc3)c3ccccc23)o1 — inhibition (RBE; ATP luminescence; 46 µM; 72 h): 21%
C[C@H](Nc1ccc2c(c1)OCCn1cc(N3C(=O)OC[C@H]3C(F)F)nc1-2)C(N)=O — EC50 (IM95; ATP luminescence; 5 days): 388 nM
CN(C)CCNC(=O)c1ccc(-c2nc3ccc4[nH]ncc4c3c3c2CCCC3)c(F)c1 — GI50 (MV4-11; resazurin; 72 h): 127 nM
O=C(/C=C/c1cccc(C(=O)NO)c1)NO — viability (HBL1; ATP luminescence; 0.5 µM; 5 days): 89.6%
CN(C)CC1(NC(=O)c2ccc(-c3nc4ccc5[nH]ncc5c4c4c3CCCC4)cc2)CC1 — GI50 (MV4-11; resazurin; 72 h): 536 nM
COCCN(Cc1ccc(F)cc1)c1ccc(CO)c(Cl)c1 — inhibition (RBE; ATP luminescence; 46 µM; 72 h): 75%
NCCCC(=O)Nc1ccccc1/N=c1\cc(-c2ccc3c(c2)OCO3)oc2ccccc12 — inhibition (MDA-MB-468; CCK-8; 1 µM): 8.13%
CN(C)CCNC(=O)c1ccc(-c2nc3ccc4[nH]ncc4c3c3c2CCC3)cc1 — GI50 (MV4-11; resazurin; 72 h): 100 nM
OCc1ccc(-c2nn(Cc3ccccn3)c3ccccc23)o1 — inhibition (RBE; ATP luminescence; 46 µM; 72 h): 70%
CCNc1nc2ccc(-c3c/c(=N\c4ccccc4NC(=O)CCN)c4ccccc4o3)cc2o1 — inhibition (MDA-MB-468; CCK-8; 1 µM): 31.4%
O=C(Nc1nccs1)c1ccc(-c2nc3ccc4[nH]ncc4c3c3c2CCCC3)cc1 — GI50 (MV4-11; resazurin; 72 h): 743 nM
NCCC(=O)Nc1ccccc1/N=c1\cc(-c2ccc3c(c2)OCO3)oc2ccccc12 — inhibition (MDA-MB-468; CCK-8; 1 µM): 19.2%
O=C(CCCCCCSc1ccc2ccccc2c1)NO — viability (HBL1; ATP luminescence; 1 µM; 5 days): 98.6%
NC(=O)C1CCCN1C(=O)Nc1ccccc1/N=c1\cc(-c2ccc3c(c2)OCCO3)oc2cc(F)ccc12 (stereo not drawn) — inhibition (MDA-MB-468; CCK-8; 1 µM): 3.25%
O=C(CCCCCCC(=O)Nc1ccccc1)NO — viability (HBL1; ATP luminescence; 1 µM; 5 days): 10.7%
Nc1ccccc1/N=c1\cc(-c2ccc3c(c2)OCO3)oc2ccccc12 — inhibition (MDA-MB-468; CCK-8; 1 µM): 5.28%
CCN(Cc1cccc(C)c1)c1ccc(CO)c(Cl)c1 — inhibition (RBE; ATP luminescence; 46 µM; 72 h): 85%
O=C(NO)c1ccc(CC(=O)N(CCO)c2ccccc2)cc1 — viability (HBL1; ATP luminescence; 0.1 µM; 5 days): 103%
Nc1nc2ccc(-c3c/c(=N\c4ccccc4NC(=O)C4CCNC4)c4ccccc4o3)cc2o1 (stereo not drawn) — inhibition (MDA-MB-468; CCK-8; 1 µM): 55.6%
CN(C)CCNC(=O)c1ccc(-c2nc3ccc4[nH]ncc4c3c3c2CC(F)(F)CC3)cc1 — GI50 (MV4-11; resazurin; 72 h): 112 nM
O=C(Nc1cccc(Br)c1)c1cccc(S(=O)(=O)N2CCCCCC2)c1 — viability (HBL1; ATP luminescence; 0.1 µM; 5 days): 134%
COc1cnccc1Cn1nc(-c2ccc(CO)o2)c2ccccc21 — inhibition (RBE; ATP luminescence; 46 µM; 72 h): 85%
COCCC(=O)Nc1ccccc1/N=c1\cc(-c2ccc3c(c2)OCO3)oc2ccccc12 — inhibition (MDA-MB-468; CCK-8; 1 µM): 2.51%
O=C(Nc1ccc(Cl)cc1)C1CCCN(C(=O)c2cc(C(F)(F)F)cc(C(F)(F)F)c2)C1 (racemic) — viability (HBL1; ATP luminescence; 0.5 µM; 5 days): 98.8%
CN(C)CCNC(=O)c1ccc(-c2nc3ccc4[nH]ncc4c3c3c2CCCCC3)cc1 — GI50 (MV4-11; resazurin; 72 h): 25 nM
CCN(Cc1c(F)cccc1F)c1ccc(CO)c(Cl)c1 — inhibition (RBE; ATP luminescence; 46 µM; 72 h): 57%
